NSD2 HMT inh: NSD2 histone methyltransferase inhibitors, primary screen, biochemical, AlphaScreen, single concentration, set 2. Histone-lysine N-methyltransferase NSD2 (Homo sapiens), O96028. NSD2 peptide methylation, 120 min. inhibition, % at 12.5 µM. actives 0.54% (n = 310,000). AID 743445, 2014; in the data active means inhibition above about 50%
ARNT TACC3 PPI: disruptors of ARNT/TACC3 protein interaction, primary screen, biochemical, AlphaScreen, single concentration; Transforming acidic coiled-coil-containing protein 3 (Homo sapiens), Q9Y6A5; AlphaScreen His-ARNT PAS-B/GST-TACC3 binding, luminescence; TACC3 fragment carries E629A point mutation; inhibition, % at 9.99 µM; actives 0.66% (n = 390,000); AID 623870, 2012;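 active means mean inhibition of replicates at least 50% and at least half of replicates each reaching 50%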;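 further: 0% = complete ARNT plus TACC3 wells and 100% = ARNT alone without TACC3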
XiGFP reactiv: activators of inactive X chromosome reactivation, primary screen, imaging, XiGFP fibroblasts, GFP high-content imaging, set 2 | actives 0.055% (n = 360,000) | activation, % at 7.58 µM | XiGFP mouse fibroblasts, % GFP-positive cells imaging, 3 d; cells co-treated with 5-aza-dC sensitizer; scaled so ellipticine positive control = 100%;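 active means mean normalized replicate activation at least 10% and every replicate at or above 10%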;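 further: 0% = median of on-plate neutral control wells and 100% = ellipticine 6 µM median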
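material = 68-5-11 XiGFP fibroblast line | medium = DMEM plus 5-aza-dC sensitizer | schedule = 3 days compound exposure | benchmarks = positive control ellipticine, 6 µM final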
HGIII-sPLA2 inh: human group III sPLA2 inhibitors, primary screen, biochemical, QFRET, BODIPY PC-A2 liposome substrate; QFRET BODIPY PC-A2 liposome hydrolysis, fluorescence; inhibition, % at 12.2 µM; actives 0.56% (n = 370,000); AID 743126, 2013;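 active means inhibition above mean plus 3 SD of compounds lying within the high and low control bounds, cut at about 19% in these data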;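 further: 0% = median of test compound wells and 100% = no enzyme DMSO wells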
SR-BI DiI-HDL act: activators of SR-BI mediated DiI-HDL uptake, primary screen, ldlA[mSR-BI] CHO cells, DiI fluorescence; 3 h; 100 = double the neutral-control signal; actives 0.096% (n = 320,000); activation, % at 12.5 µM;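 active means mean replicate activation of at least 60% and every replicate at or above 60%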;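 further: 0% = median plate neutral-control signal and 100% = twice that signal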
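System: LDL receptor-deficient CHO ldlA cells overexpressing murine SR-BI | Timing: 3 h uptake period with compound, 37 °C | Medium: HEPES-buffered (25 mM, pH 7.4) F12 plus 0.5% BSA | Dosing: Single-point compound dose | Signal: Bottom-read fluorescence, 550/595 nm | Read-out: Retained DiI signal reflecting DiI-HDL uptake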
SR-BI HDL uptake: inhibitors of SR-BI mediated HDL lipid uptake, primary screen, ldlA[mSR-BI] cells, fluorescence, single point. Scavenger receptor class B member 1 (Mus musculus), Q61009. ldlA[mSR-BI] CHO cells, DiI-HDL uptake fluorescence, 3 h. inhibition, % at 12.5 µM. actives 0.96% (n = 320,000). AID 488896, 2010;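 active means mean replicate inhibition of at least 70% and a set share of replicates each scoring 70 or more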;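 further: 0% = median of neutral control wells and 100% = median of positive control wells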
The depositor's hits bear a star; · = not tested or not shown; + = active, no number. The list is not random: actives were taken first. Their share in the collection is about 2%.

SMILES	NSD2 HMT inh	ARNT TACC3 PPI	XiGFP reactiv	HGIII-sPLA2 inh	SR-BI DiI-HDL act	SR-BI HDL uptake
O=S(=O)(c1ccc(Cl)c(C(F)(F)F)c1)N1CCN(c2ccccn2)CC1	-4	-2	0	0	21	-21
Cc1ccc(S(=O)(=O)N2CCN(C(=O)COC(=O)c3ccccc3OC(F)F)CC2)c(C)c1	0	·	127*	-11	-13	13
O=C(c1ccc2ncsc2c1)N1CCCCC1	3	-3	0	5	17	-17
Cc1cc(NC(=O)/C=C/c2ccccc2Cl)n(-c2nc3ccccc3[nH]2)n1	1	-16	0	9	-96	96*
COc1ccc(-c2ccc(NCCC3=CCCCC3)nn2)cc1OC	-1	0	·	-2	-75	75*
Nc1cccc2c(O)cc(S(=O)(=O)O)cc12	·	43	·	·	-17	17
CCCCS(=O)CC(COC)OC(=O)c1ccccc1 (centres undefined)	-1	-8	0	3	30	-30
C=CCn1c(Cc2csc(N)n2)nnc1SCC(=O)OCC	6	46*	·	2	36	-36
Cc1csc(NC(=O)c2ccccc2)n1	0	8	0	-4	0	0
Cc1ccc(SC2=C(N(C)C)C(=O)c3ccccc3C2=O)cc1	93*	·	0	17	-21	21
COC(=O)c1sc2ccccc2c1NC(=O)c1ccc(S(=O)(=O)N2CCCC(C)C2)cc1 (centres undefined)	-4	-8	0	-6	-40	40
O=C(C(=O)N1CCN(C(=O)c2cc(C(F)(F)F)cc(C(F)(F)F)c2)CC1)c1cccc(C(F)(F)F)c1	·	·	0	2	·	·
Nc1c(C(=O)Nc2ccccc2)sc2nc3c(c(-c4ccco4)c12)CCC3	-3	·	·	6	-80	80*
CCCCOc1ccc(C(=O)NNC(=S)NC(=O)CC)cc1	1	3	·	·	8	-8
Nc1nnnn1/N=C/c1ccc(N2CCCCC2)c([N+](=O)[O-])c1	7	-3	0	18	-24	24
CCC(C)[C@@H](CN(N=O)[C@@H](Cc1ccccc1)CN(C)N=O)N(CCc1ccccc1)N=O (some centres undefined)	·	0	·	·	68*	-68
O=C1C(Nc2ccccc2)=CC(c2ccc(O)cc2)N1c1ccccc1 (centres undefined)	8	67*	0	-31	·	·
COc1cc(C(F)(F)F)c(C(=O)N(C)Cc2cc(Cl)cc(Cl)c2)cn1	-4	-4	0	5	-8	8
Cc1ccc(C(=O)OC(C)C(=O)Nc2ccc(Cl)cn2)s1 (centres undefined)	2	·	0	9	10	-10
COCCN(CCOC)S(=O)(=O)c1ccc(C(=O)Nc2nnc(C)o2)cc1	·	57*	·	0	31	-31
O=c1[nH]c(C2CCN(S(=O)(=O)c3ccc4c(c3)OCCO4)CC2)nc2c1nnn2Cc1ccc(F)cc1	-4	3	0	-29	94*	-94
COc1ccc(NC(=O)N(C)C[C@H]2Oc3ccc(NC(=O)CCCN(C)C)cc3C(=O)N([C@@H](C)CO)C[C@H]2C)cc1	·	-5	0	·	·	·
Oc1ccc(/C=N/NC(=S)Nc2cccnc2)c(O)c1O	·	64*	0	-5	4	-4
CCOc1cc(CNc2ccc(N3CCOCC3)cc2)cc(Br)c1OCC	21	32	·	-5	-10	10
O=C(NC12CC3CC(CC(C3)C1)C2)c1ccc(-c2ccccc2Cl)o1	-3	+	·	-11	-11	11

Compound activity from PubChem BioAssay.
